In ChEMBL document CHEMBL1165875, “Synthesis and evaluation of 9-benzylideneamino derivatives of homocamptothecin as potent inhibitors of DNA topoisomerase I” (Eur J Med Chem, 2010):
The source made the active and inactive calls. No cut-off for these calls is given here.

Key:
MDA-MB-435 = experiment: Cytotoxicity against human MDA-MB-435 cells after 3 days by MTT assay; type: functional, cell-based; details: MDA-MB-435, 72 h
Method in brief: (§1)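 MTT read-out: formazan dissolved in DMSO, absorbance at 570 nm, compound-free wells as blanks. Survival expressed as percentage of untreated control wells.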

A549 = experiment: Cytotoxicity against human A549 cells after 3 days by MTT assay; type: functional, cell-based; details: A549, 72 h; method in brief: as §1
LoVo = experiment: Cytotoxicity against human LoVo cells after 3 days by MTT assay; type: functional, cell-based; details: 72 h; method in brief: as §1
[1] = molecular target: T1, Topoisomerase I (Bos taurus) (UniProt Q2HPH0); experiment: Inhibition of calf thymus DNA topoisomerase 1-mediated pBR322 DNA cleavage
T1 sequence (whole entry): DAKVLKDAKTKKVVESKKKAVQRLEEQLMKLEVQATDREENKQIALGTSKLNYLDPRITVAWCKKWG
Method in brief: (§2)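 Calf thymus Topo I with supercoiled pBR322 DNA in Topo I buffer with 0.1% BSA, 20 uL reactions. Reactions stopped with loading buffer (EDTA, glycerol, xylene cyanol FF, bromophenol blue). Products resolved on 0.8% agarose in TAE, 40 min at 120 V. Gel stained with ethidium bromide at room temperature and imaged under UV.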

[2] = molecular target: T1, Topoisomerase I (Bos taurus); experiment: Inhibition of calf thymus DNA topoisomerase 1-mediated pBR322 DNA cleavage at 1 uM; method in brief: as §2

Activity [1]	Activity [2]	SMILES	IC50 (MDA-MB-435)	IC50 (A549)	IC50 (LoVo)
–	–	CC[C@]1(O)CC(=O)OCc2c1cc1n(c2=O)Cc2c-1nc1cccc(/N=C/c3cccc([N+](=O)[O-])c3)c1c2C	14 nM	5440 nM	1070 nM
Active	–	CC[C@]1(O)CC(=O)OCc2c1cc1n(c2=O)Cc2c-1nc1cccc(/N=C/c3ccccc3OC)c1c2C	2.2 nM	2280 nM	1930 nM
–	–	CC[C@]1(O)CC(=O)OCc2c1cc1n(c2=O)Cc2c-1nc1cccc(/N=C/c3cccc(C)c3)c1c2C	16 nM	2920 nM	2600 nM
–	–	CC[C@]1(O)CC(=O)OCc2c1cc1n(c2=O)Cc2c-1nc1cccc(NC(C)=O)c1c2C	4320 nM	151000 nM	190000 nM
–	–	CC[C@@]1(O)C(=O)OCc2c1cc1n(c2=O)Cc2cc3c(CN(C)C)c(O)ccc3nc2-1 [TOPOTECAN]	79 nM	1090 nM	1210 nM
–	–	CC[C@]1(O)CC(=O)OCc2c1cc1n(c2=O)Cc2c-1nc1cccc(/N=C/c3ccc(Cl)cc3)c1c2C	11 nM	2550 nM	1610 nM
Active	–	CC[C@]1(O)CC(=O)OCc2c1cc1n(c2=O)Cc2c-1nc1cccc(/N=C/c3ccc(C)cc3)c1c2C	9.1 nM	2840 nM	910 nM
–	–	CC[C@]1(O)CC(=O)OCc2c1cc1n(c2=O)Cc2c-1nc1cccc(/N=C/c3ccc(C)cc3C)c1c2C	720 nM	2390 nM	8620 nM
–	–	CC[C@]1(O)CC(=O)OCc2c1cc1n(c2=O)Cc2c-1nc1cccc(/N=C/c3ccc(Cl)cc3Cl)c1c2C	360 nM	3600 nM	4190 nM
–	–	CC[C@]1(O)CC(=O)OCc2c1cc1n(c2=O)Cc2c-1nc1cccc(/N=C/c3ccc(C(C)(C)C)cc3)c1c2C	270 nM	4560 nM	4260 nM
Active	inactive	CC[C@]1(O)CC(=O)OCc2c1cc1n(c2=O)Cc2c-1nc1cccc(N)c1c2C	110 nM	3550 nM	10300 nM
–	–	CC[C@]1(O)CC(=O)OCc2c1cc1n(c2=O)Cc2c-1nc1cccc(/N=C/c3ccc(Br)cc3)c1c2C	18 nM	1870 nM	5800 nM
–	–	CC[C@]1(O)CC(=O)OCc2c1cc1n(c2=O)Cc2c-1nc1cccc(/N=C/c3ccc(N(C)C)cc3)c1c2C	9.8 nM	3010 nM	3390 nM
–	–	CC[C@]1(O)CC(=O)OCc2c1cc1n(c2=O)Cc2c-1nc1cccc(/N=C/c3cc(C)cc(C)c3)c1c2C	1180 nM	5580 nM	5960 nM
Active	–	CC[C@]1(O)CC(=O)OCc2c1cc1n(c2=O)Cc2c-1nc1cccc(/N=C/c3ccccc3C)c1c2C	3.9 nM	3290 nM	1380 nM
